The list is not random: actives were taken first. Their share in the collection is about 4.6%.
OX1R antag-1 – OX1R (HCRTR1) antagonists, primary screen, fluorescence, CHO/OX1R cells, Fluo-8 calcium, orexin A; Orexin/Hypocretin receptor type 1 (Homo sapiens), O43613; Fluo-8 calcium fluorescence; inhibition, % at 5 µM; 330,000 tested, 0.43% active; AID 434989, 2010;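 active = inhibition above its plate's threshold, mean inhibition of all tested compounds on the plate plus 3 SD, cut at about 37% in these data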;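 note: 0% = orexin A challenge wells and 100% = SB-334867-A antagonist wells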
GPR7 antag – GPR7 receptor antagonists, primary screen, cell-based, fluorescence, single concentration | Neuropeptides B/W receptor type 1 (Homo sapiens), P48145 | GPR7-expressing cells, fluorescence antagonist assay | inhibition, % at 4.4 µM | 290,000 tested, 1.1% active | AID 1861, 2009; in the data active = inhibition above about 16%, passing the limit was not always enough;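 note: cells stimulated with the agonist NPW; 0% = agonist with vehicle and 100% = vehicle without agonist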
Target sequence (P48145 whole entry, looked up): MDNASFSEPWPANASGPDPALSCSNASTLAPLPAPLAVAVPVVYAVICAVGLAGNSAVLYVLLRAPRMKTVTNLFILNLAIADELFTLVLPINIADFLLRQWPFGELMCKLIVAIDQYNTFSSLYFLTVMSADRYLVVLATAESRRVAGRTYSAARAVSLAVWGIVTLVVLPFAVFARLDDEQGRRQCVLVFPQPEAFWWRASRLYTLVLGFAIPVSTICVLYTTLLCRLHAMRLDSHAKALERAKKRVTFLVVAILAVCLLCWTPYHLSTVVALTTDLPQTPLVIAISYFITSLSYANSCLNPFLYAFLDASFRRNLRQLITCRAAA
CHO parental Ca – ATP-evoked calcium signal inhibitors, parental CHO, primary screen, counter-screen for OX1R antagonist project, cell-based, fluorescence, Fluo-8 calcium dye; inhibition, % at 5.6 µM; AID 463079, 2010; parental CHO-K1, ATP-induced calcium, Fluo-8 fluorescence; 330,000 tested, 0.63% active;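 active = inhibition above that plate's mean sample inhibition plus 3 SD, cut at about 26% in these data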;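 note: 0% = ATP-challenged DMSO wells and 100% = DMSO wells without ATP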
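material = parental CHO cells | also added = ATP as calcium-mobilizing challenge | dosing = single point at 5.6 µM | detection = intracellular calcium via Fluo-8 no-wash fluorescent dye | read-out = % inhibition | benchmarks = low control ATP plus DMSO, high control DMSO only | repeats = one well per compound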
OX1R antag-2 – antagonists of human orexin 1 receptor (OX1R). Orexin/Hypocretin receptor type 1 (Homo sapiens), O43613. OX1R-expressing cells, FRET antagonist read-out. inhibition, % at 6.6 µM. 330,000 tested, 1.8% active. AID 485270, 2010; in the data active = inhibition mostly above about 38%, no sharp cut-off; inactive = mostly below about 40%;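 note: 0% = agonist challenge alone and 100% = reference antagonist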
TAAR1 agonist – human TAAR1 agonists, primary screen, Fluo-8 calcium fluorescence, CHO RD-HGA16 cells. 360,000 tested, 0.99% active. vehicle wells 0%, saturating PEA agonist 100%. activation, % at 3 µM. AID 624467, 2012;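 active = activation above the mean activation of all test compounds in the run plus 3 SD, cut at about 38% in these data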
Target sequence (Q96RJ0 whole entry, looked up): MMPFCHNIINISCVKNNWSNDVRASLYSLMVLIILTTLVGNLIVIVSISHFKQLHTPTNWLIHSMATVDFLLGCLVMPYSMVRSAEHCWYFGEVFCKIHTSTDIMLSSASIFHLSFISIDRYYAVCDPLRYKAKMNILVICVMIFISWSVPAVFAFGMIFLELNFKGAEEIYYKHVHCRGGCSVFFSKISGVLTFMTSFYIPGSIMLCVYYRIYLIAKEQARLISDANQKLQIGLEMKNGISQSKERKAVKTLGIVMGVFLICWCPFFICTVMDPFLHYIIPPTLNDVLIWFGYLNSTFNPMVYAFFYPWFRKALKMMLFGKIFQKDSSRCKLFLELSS
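Assay system: CHO-derived RD-HGA16 cells with stable Gα16 and human TAAR1; timing: 17-24 h seeding, 75 min 37 °C dye, 30 min RT; read-out: % activation from peak over basal fluorescence ratio, DMSO-to-PEA scaled; measured by: kinetic Fluo-8 calcium fluorescence; benchmarks: low control DMSO, high control PEA (EC100); doses: 3 µM single concentration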
TAAR1 antagonist – human TAAR1 antagonists, primary screen, Fluo-8 calcium fluorescence, CHO RD-HGA16 cells; Trace amine-associated receptor 1 (Homo sapiens), Q96RJ0; antagonist; inhibition, % at 3 µM; AID 624466, 2012; 360,000 tested, 1.5% active;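 active = inhibition above a per-plate cutoff, the mean inhibition of test compounds on that plate plus 3 SD, cut at about 49% in these data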;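 note: 0% = DMSO plus EC80 beta-PEA response and 100% = DMSO alone without agonist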
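Test system – hTAAR1-expressing CHO RD-HGA16 cells, Gα16-coupled · Reagent – β-PEA at EC80 concentration, post-compound challenge · Compound dosing – 3 µM, single point · Timing – 140 s kinetic read after compound, 140 s after agonist · Detection – Fluo-8 intracellular calcium dye fluorescence, real-time kinetic reads · Control set – DMSO and EC80 PEA controls · Repeats – n of 1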
OX1R HTRF conf – OX1R (HCRTR1) antagonists, confirmation, cell-based, HTRF. 1,800 tested, 49% active. shares compounds with OX1R antag-2. OX1R-expressing cells, HTRF antagonist assay. inhibition, % at 6.6 µM. AID 492964, 2010; in the data active = inhibition above about 55%;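 note: CHO cells expressing OX1R stimulated with orexin A at about EC80; 0% = agonist challenge alone and 100% = reference antagonist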
CHO-K1 HTRF – signal inhibition in parental CHO-K1 cells, counter-screen for OX1R antagonist project, cell-based, HTRF. inhibition, % at 6.6 µM. shares compounds with OX1R antag-2. HTRF counterscreen. AID 493232, 2011. 1,800 tested, 48% active; in the data active = inhibition above about 17%;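 note: 0% = agonist challenge with vehicle and 100% = vehicle alone without agonist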
* = called active by the depositor; / = no result given; ! = not confirmed by another sample.

SMILES | OX1R antag-1 | GPR7 antag | CHO parental Ca | OX1R antag-2 | TAAR1 agonist | TAAR1 antagonist | OX1R HTRF conf | CHO-K1 HTRF
COc1ccc(CC(=O)NCc2nnc(SCC(=O)Nc3cccc(F)c3)n2C)cc1 | -7.7 | 3.4 | -8.2 | 92.1* | -0.8 | -1.7 | 16.6 | -12.0
CC(=O)Oc1c(-c2ccc(Br)o2)oc2ccccc2c1=O | 23.9 | 9.2 | -1.4 | 83.2* | 0.5 | 4.0 | 84.3* | 3.1
NC(=O)C1CCN(C(=O)c2ccc3c(c2)S(=O)(=O)c2ccccc2C3=O)CC1 | -9.5 | -14.0 | -6.0 | 88.0* | 1.3 | -13.1 | 59.8* | 69.9*
O=C(c1nc2nc(-c3ccccc3)cc(C(F)(F)F)n2n1)N1CCOCC1 | 0.4 | -9.2 | -4.4 | 77.3* | 2.3 | -16.8 | 22.3 | 26.7*
CCCCN(C(C)=O)c1c(CC)nc2ccc(C(=O)NCc3cccs3)cn12 | / | / | / | / | 3.2 | -14.1 | / | /
CC1CCN(C(=O)CN(C)S(=O)(=O)c2cccc3nsnc23)CC1 | -24.5 | 0.1 | -11.8 | 82.7* | 12.2 | -9.3 | 29.9 | 35.9*
Cc1ccc(S(=O)(=O)N2C3CCCCC3O[C@H]2CC(=O)OCc2ccccc2)cc1 (some centres undefined) | / | / | / | / | 1.0 | -16.5 | / | /
O=C(CN1C2=NCCCN2c2ccccc21)c1ccc([N+](=O)[O-])cc1 | -14.6 | -4.1 | -15.6 | 86.6* | 4.7 | -17.9 | 58.3* | 62.4*
CCc1cc[n+](C2=C([O-])c3ccccc3C(=O)/C2=N\S(=O)(=O)c2cccs2)cc1 | -17.4 | -1.7 | -12.4 | 148.7* | 2.9 | -6.6 | 55.7* | 80.4*
O=C(c1ccc([N+](=O)[O-])cc1[N+](=O)[O-])n1cnc2ccccc21 | -4.6 | 3.5 | -19.7 | 108.3* | 16.4 | 51.6* | 44.1 | 68.4*
O=C(Cc1ccc(Br)cc1)N1CCN(c2ccccc2O)CC1 | -28.1 | 7.7 | -9.7 | 14.8 | 8.3 | 2.0 | / | /
CC(=O)Nc1cc(-c2cccc(NS(C)(=O)=O)c2)cn2c(-c3ccccc3)cnc12 | / | / | / | / | 6.0 | 29.2 | / | /
CCOC(=O)c1csc(-c2ccc([N+](=O)[O-])cc2)n1 | 0.1 | -3.3 | -4.8 | 104.2* | 0.1 | -14.6 | 40.2 | 43.6*
CN(C)c1ccc(C(CNS(=O)(=O)c2ccc3ccccc3c2)N2CCOCC2)cc1 (centres undefined) | -28.8 | / | -14.4 | 17.4 | 2.9 | -5.5 | / | /
CC(=O)c1ccc(Nc2ccc([N+](=O)[O-])c3nonc23)cc1 | 0.5 | -9.4 | 19.7 | 77.9* | 9.5 | -2.4 | 41.4 | 38.6*
Cc1ccc(NC(=O)N2CCc3ccccc3C2)cc1C | / | 0.2 | / | / | 30.7 | 16.3 | / | /
C/C(=N/NC(=O)CNC(=O)c1cccnc1)c1ccc([N+](=O)[O-])cc1 | -10.6 | -7.1 | 6.7 | 89.7* | 8.7 | -3.0 | 52.0 | 43.5*
COC(=O)C1=C(C)N(C)C(=O)NC1c1cc2c(cc1[N+](=O)[O-])OCO2 (centres undefined) | -5.4 | 2.2 | -11.7 | 91.1* | -0.7 | 10.7 | 33.2 | 25.0*
COCc1nnc(NC(=O)c2cc(C(=O)OC)cc([N+](=O)[O-])c2)s1 | -8.1 | -10.9 | -4.5 | 90.3* | 9.3 | -2.5 | 42.1 | 46.4*
COc1ccc(/C=C/C(=O)c2cc(Br)ccc2O)cc1OC | -30.3 | 2.5 | -20.8 | -1.1 | 8.3 | 4.6 | / | /
Cc1nc2ccc(Cl)cc2nc1C | 2.5 | -8.8 | 3.2 | 8.7 | 0.4 | -8.6 | / | /
CCn1c(=O)c(C(C)=O)nc2ccccc21 | -9.1 | -6.7 | -16.9 | 99.7* | 1.9 | -9.7 | 30.8 | 5.3
CN1C(=O)/C(=C2\SC(=S)N(C(CCC(=O)O)C(=O)O)C2=O)c2ccccc21 (centres undefined) | -14.6 | -4.6 | -0.3 | 141.8* | 6.2 | -5.2 | 57.2* | 102.0*
O=C(CN1CCCC1c1cccs1)Nc1cc(S(=O)(=O)N2CCCCC2)ccc1Cl (centres undefined) | / | / | / | / | -0.5 | 2.0 | / | /
COc1cc(/C=N/NC(=O)c2sc3nc(C)cc(C)c3c2N)ccc1O | 25.9 | -2.2 | -10.8 | 99.7* | 8.2 | 33.6 | 97.7* | 24.6*
SMILES | OX1R antag-1 | GPR7 antag | CHO parental Ca | OX1R antag-2 | TAAR1 agonist | TAAR1 antagonist | OX1R HTRF conf | CHO-K1 HTRF
COc1ccccc1CNC(=O)CCS(=O)(=O)c1cccc2nonc12 | -31.4 | -3.0 | -8.5 | 82.6* | 7.0 | -2.5 | 30.8 | 31.7*
CCCCCn1cc(CCC(=O)Nc2ccc(Oc3cccnc3)cc2)c2ccccc21 | / | / | / | / | -1.4 | 3.0 | / | /
O=C(c1ccc(NS(=O)(=O)c2ccc(F)cc2)cc1)N1CCCCC1 | 1.8 | / | -0.4 | 14.3 | 3.8 | -5.9 | / | /
CCOC(=O)c1cnc(SCC(=O)Nc2ccc(NC(C)=O)c(OC)c2)nc1N | -9.8 | -6.5 | -9.0 | 1.0 | 4.1 | -9.1 | / | /
Nn1c(COc2ccccc2F)nnc1SCC(=O)NC1CCCC1 | -23.7 | 17.2 | -12.9 | 8.4 | -0.1 | 14.1 | / | /
C/C(=N\NC(=O)c1cc([N+](=O)[O-])cc([N+](=O)[O-])c1)c1ccco1 | -19.4 | -1.7 | -8.4 | 80.6* | 5.3 | 5.3 | 56.3* | 89.3*
COc1ccc(NC(=O)Nc2cc(C)cc(C)c2)cn1 | -22.5 | -1.7 | -11.7 | 8.7 | 5.5 | -6.2 | / | /
COc1ccc(-n2nc([N+](=O)[O-])c(=NC3CCN(Cc4ccccc4)CC3)n2O)cc1 | -37.2 | -7.5 | -20.5 | 78.6* | 3.9 | 3.5 | 61.3* | 55.4*
CC1CCN(CCNC(=O)CN(C)S(=O)(=O)c2cccc3nsnc23)CC1 | -8.2 | -2.4 | 13.5 | 149.0* | -0.3 | -16.1 | 21.8 | 29.5*
COc1ccc2nc(SCC(=O)N3CCN(c4ccc(F)cc4)CC3)c(C#N)cc2c1 | -26.4 | -4.7 | -14.3 | 39.8 | 3.6 | -3.3 | / | /
CCN1C(=O)c2ccccc2Sc2ccc(C(=O)NCCN3CCOCC3)cc21 | -23.9 | -11.8 | -8.6 | 0.2 | 0.0 | -5.6 | / | /
CN(C)CCCNc1ccc(-c2nn(C)c(=O)c3ccccc23)cc1[N+](=O)[O-] | -12.3 | -5.2 | -8.9 | 118.1* | 0.8 | 12.5 | 30.5 | 40.3*

Assay outcomes (PubChem)
